Bioassay records: PubChem BioAssay, several laboratories
Sampled rows, rich in hits. Any-hit rate of the full collection: about 5.5%.
Yeast growth inh: chemicals that inhibit yeast BB579 growth in restrictive medium (lifespan-shortening candidates); AID 804; S. cerevisiae BB579 growth, OD615, 48 h; inhibition, % at 10 µM; 0.51% of 140,000 active;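 active = inhibition above a set limit, 3 SD over the mean compound inhibition, cut at about 44% in these data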
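test system = yeast BB579 (DeaD) | buffer or medium = restrictive CSMM-D medium | doses = single compound dose of 10 µM, 0.25% DMSO final | times = 4 h preincubation and 48 h exposure at 30 °C | technique = culture absorbance at 615 nm | benchmarks = amphotericin B 10 µg/mL, positive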
KCC2 mod: KCC2 (human) Cl- transport modulation; KCC2 cells, thallium flux FluoZin-2 fluorescence; B-score of Tl+ flux slope (higher = more flux/activation; lower = inhibition) at 10 µM; 2.2% of 190,000 active;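 active = thallium flux slope and its plate-corrected score both differing from the plate sample mean at a set confidence after two filtering rounds, in either direction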;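 note: slope of fluorescence scaled to starting intensity during 10 to 20 s after thallium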
RAM network inh: blocks the yeast RAM network. S. cerevisiae dse1pr::URA3 reporter, 5-FOA growth OD615, 2 d; analog-sensitive cbk1-as2 kinase mutant strain. inhibition, % at 50 µM. 1.8% of 190,000 active. AID 868;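 active = inhibition above a set limit, 3 SD over mean compound inhibition, cut at about 8.4% in these data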;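 note: 0% = DMSO-only wells with no growth and 100% = 10 µM 1-NA-PP1 full growth; inhibition rescues growth on 5-FOA so higher OD means more RAM inhibition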
WT yeast gro inh: growth inhibition of WT yeast, mitochondrial fusion screen. inhibition, % at 10 µM. 2.1% of 190,000 active. mitochondrial fusion phenotypic screen, WT strain; in the data active = inhibition above about 58%; tested in S. cerevisiae
Yeast lifespan up: extends the lifespan of yeast; inhibition of the nicotinamide effect, % at 10 µM; 0.68% of 130,000 active; AID 775; S. cerevisiae growth with nicotinamide, OD615; deaD strain in restrictive glucose medium;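 active = inhibition above a set limit, placed 3 SD over the median of all compounds, cut at about 26% in these data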;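 note: 0% = nicotinamide-treated wells and 100% = cells grown without nicotinamide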
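Test system – modified budding yeast, DeaD strain · Compound – single dose 10 µM compound, 0.25% DMSO · Times – culture preincubation 4 h, compound exposure 48 h, both 30 °C · Detection – optical density (absorbance) at 615 nm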
Active calls of the source: *; . = no result shown.

SMILES	Yeast growth inh	KCC2 mod	RAM network inh	WT yeast gro inh	Yeast lifespan up
Cc1ccccc1C(=O)Oc1ccc(Sc2ccc(O)cc2)cc1	-80	0.13	11*	87*	-14
O=C(O)c1ccccc1Nc1ccc([N+](=O)[O-])cc1	95*	-0.35	1	-6	-5
C/C(=N\N=C(/N)SC1CC(=O)N(c2ccc(Cl)c(Cl)c2)C1=O)c1cccs1 (configuration not stated)	-46	0.098	1	98*	-11
O=C(c1cc([N+](=O)[O-])cc([N+](=O)[O-])c1)N1CCOCC1	-24	-0.87	1	-6	-1
CC(C)N(C(=S)NC1CCCCC1)c1ccccc1	.	-0.98	1	59*	.
COc1cccc(C(=O)CSc2nnc(COc3cccc4cccnc34)o2)c1	-60	-3.5	4	-3	-8
Cc1cccc(C2(c3cccc(C)c3)CC2C(=O)Nc2ccc([N+](=O)[O-])cc2O)c1 (configuration not stated)	-20	-0.65	5	92*	1
CCOC(=O)C1CCCCN1C(=O)CCc1c(C)nc2cc(-c3ccccc3)nn2c1C (configuration not stated)	48*	.	0	4	10
COc1cc(/C=N/NC(=O)c2ccncc2)ccc1OC(=O)c1ccc([N+](=O)[O-])cc1	-10	1.1	4	8	44*
Cc1ccc(N2CCN(C(=S)Nc3ccccc3)CC2)cc1	.	-0.62	2	-8	.
Cn1cccc1CC(=O)NNC(=S)NC(=O)c1ccccc1Br	.	0.24	3	-11	.
CC(C)Cc1nnc(NC(=O)CCC(=O)N2CCN(c3ccccn3)CC2)s1	21	.	0	13	-9
COc1ccc(CN(C)C(=O)c2cnc(OC)cc2C(F)(F)F)c(OC)c1	.	-0.23	.	.	.
CN1CCN(C2=Nc3cc(F)ccc3Cc3ccccc32)CC1	.	-0.039	.	0	.
Cn1ncc(N=Cc2ccccc2)c1C(=O)Nc1cccc(Cl)c1	-72	-0.097	8	10	-3
O=C(NC(=S)Nc1cc(C(F)(F)F)ccc1N1CCOCC1)c1sc2ccccc2c1Cl	-31	0.34	2	4	0
CCCCSc1cnn(-c2ccccc2)c(=O)c1SCCCC	-6	-0.7	2	64*	.
CCOC(=O)C1CN(S(=O)(=O)c2ccccc2)c2cc(S(=O)(=O)CC)ccc2O1 (configuration not stated)	-12	-0.42	1	-17	-4
CCN(CC)S(=O)(=O)c1cccc(N=Nc2c(O)c3ccccc3oc2=O)c1	.	0.05	.	.	.
COc1cccc(/C=N/NC(=O)C(c2ccncc2)N2CCOCC2)c1 (configuration not stated)	.	1	.	.	.
Cc1nn(-c2ccc(F)cc2)c(Cl)c1/C=C1\C(=O)Nc2ccccc21	-31	-0.92	8.6*	50	-1
O=C(c1ccco1)n1nc(-c2ccc(Cl)cc2)nc1NCc1ccco1	-73	0.026	9.4*	0	7
COC(=O)C1=C(C)N(c2cccc(OC)c2)C(=O)/C1=C\c1ccco1	-36	-0.9	9.0*	2	20
S=c1[nH]nc(-c2cccs2)n1Cc1ccccc1	.	0.43	3	-4	.
Cc1cc2cc(CNS(=O)(=O)c3ccc4ccccc4c3)ccc2n1C	-13	0.29	4	-13	-4
SMILES	Yeast growth inh	KCC2 mod	RAM network inh	WT yeast gro inh	Yeast lifespan up
O=C(Cc1ccccc1)Nc1ccccc1C(=O)O	-2	0.25	1	-4	-4
O=C1CC(N2CCN(c3nc4ccccc4s3)CC2)C(=O)N1Cc1cccs1 (configuration not stated)	98*	-0.0048	0	-19	-26
CCOC(=O)c1sc(NC(=O)Nc2cccc(Cl)c2)cc1C	-54	0.23	9.0*	67*	3
Cc1ccc(S(=O)(=O)Cn2nnnc2C(CC(C)C)N2CCN(C)CC2)cc1 (configuration not stated)	.	-0.97	0	11	.
CN1CCN(C2=Cc3ccc(Cl)cc3Sc3ccc(F)cc32)CC1	86*	0.15	2	51	.
Cc1ccc(S(=O)(=O)Nc2ccccc2CNc2ccc(Br)cn2)cc1	-29	0.22	5	65*	-2
O=[N+]([O-])c1ccc(N=Nc2c(Cl)cc(O)cc2Cl)cc1	.	7.5*	.	.	.
CC(C)(C)NC(=O)/C(=C\C=C\c1ccccc1)NC(=O)c1ccc([N+](=O)[O-])cc1	-43	-1.1	3	6	7
